According to ChEMBL document CHEMBL4725346, “Syntheses and Evaluation of New Bisacridine Derivatives for Dual Binding of G-Quadruplex and i-Motif in Regulating Oncogene c-myc Expression” (J Med Chem, 2020):
Calls of active or inactive are those of the source. The calls are words filed in the database; no cut-off is given here.

Tests used:
[1] = Stabilization of 5'-FAM/3'-TAMRA labeled c-myc promoter i-motif DNA FPy33T (unknown origin) assessed as change in melting temperature at 1 uM by FRET assay (reference value: 53.2 degreeC)
Procedure, shortened: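 FRET melting of dual FAM/TAMRA-labelled FPy33T annealed in 1× BPES (30 mM potassium phosphate, 1 mM EDTA, 100 mM KCl), pH 5.5. Final 0.2 µM DNA with or without ligand. Excitation 470 nm, emission 530 nm, read every 1 °C over 37–99 °C. ΔTm taken against DNA alone.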

dsDNA = test: Binding affinity to 5'-biotin labeled duplex DNA (unknown origin) by surface plasmon resonance method; type: nucleic-acid assay
Procedure, shortened: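 SPR: 5'-biotin DNA diluted to 1 μM and captured (1000 RU) on a sensor chip, with a blank cell as reference. Running buffers: Py33 in 20 mM MES pH 5.8, 100 mM KCl, 0.05% Tween-20; Pu27 and duplex in 50 mM Tris-HCl pH 7.4, 100 mM KCl. Six ligand concentrations serially diluted from DMSO stock. Association 260 s, dissociation 300 s at 25 °C; NaOH regeneration; blank sensorgrams subtracted.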

Quadruplex DNA [2] = test: Binding affinity to c-myc promoter G-quadruplex DNA Pu27 (unknown origin) at 50 uM by isothermal titration calorimetry; type: nucleic-acid assay
Procedure, shortened: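 ITC at 20 °C on degassed solutions. Cell held preformed DNA ([…]). Syringe held ligand in the same buffer (50 μM for Pu27, 20 μM for Py33). 28 injections of 10 μL at 4 min intervals. Heats of dilution from ligand-into-buffer runs subtracted before model fitting.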

[3] = Stabilization of c-myc promoter i-motif DNA Py33 (unknown origin) assessed as increase in slower migration band incubated overnight by silver staining based PAGE analysis
Procedure, shortened: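 Py33 (3 µM) co-annealed with increasing ligand in 1× BPES pH 6.8 at 95 °C for 5 min, cooled, held at 4 °C overnight. Run on native 20% acrylamide in 1× TBE at 140 V for 5 h at 5 °C, then silver-stained.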

U2OS = test: Antiproliferative activity against human U2OS cells after 48 hrs by MTT assay; type: functional, cell-based
Procedure, shortened: (§1)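 Cells seeded at 5.0×10^3 per well, pre-incubated 12 h at 37 °C, 5% CO2, then exposed to compounds for 48 h; DMSO-only control. MTT (2.5 mg/mL) added for 4 h, formazan dissolved in DMSO, absorbance at 570 nm. Each dose tested in triplicate; IC50 from percentage survival relative to negative control.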

SiHa [4] = test: Antiproliferative activity against human SiHa cells after 48 hrs by MTT assay; type: functional, cell-based; procedure, shortened: as §1
[5] = Drug uptake in human SiHa cells; type: ADME, cell-based
SiHa [6] = test: Inhibition of c-myc transcription in human SiHa cells harboring c-myc deleted promoter G-quadruplex/i-motif (unknown origin) assessed as decrease in ratio of renilla/firefly luciferase activity at 0.025 to 0.1 uM after 48 hrs by dual-luciferase reporter assay; type: functional, cell-based; details: dose microM 0.025-0.1, time 48.0 hrs
Procedure, shortened: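 Psicheck2 plasmid carrying deleted c-myc promoter (lacking NHE III₁ G/C-rich sequence), 200 ng, lipofected into SiHa cells. Compound added 8 h post-transfection, cells kept 48 h at 37 °C, washed with ice-cold PBS, then Renilla/Firefly luciferase activity ratio measured with a dual-luciferase kit.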

Quadruplex DNA [7] = test: Binding affinity to c-myc promoter G-quadruplex/i-motif in human SiHa cells assessed as reduction in c-myc mRNA level at 1.25 uM incubated for 24 hrs by qRT-PCR analysis; type: cell-based; set-up: scale not given: the % may be the effect or the level left
Procedure, shortened: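 SiHa cells at 0, 0.625, 1.25 and 2.5 μM for 24 h; DMSO control. Total RNA extracted with TRIzol. 1.5 μg RNA reverse-transcribed with oligo dT18 and M-MLV (42 °C 60 min). PCR of 30 cycles (95/58/72 °C), products run on 1.2% agarose. β-actin as internal control; three repeats.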

SiHa [8] = test: Effect on stability of c-myc RNA in human SiHa cells at 2.5 uM in presence of actinomycin D by RT-PCR method; type: functional, cell-based
Procedure, shortened: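 SiHa cells seeded at 2×10^5 per well, grown 24 h, then treated with 5 µg/mL actinomycin D plus 2.5 µM compound. Total RNA extracted at the indicated time points for RT-PCR.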

Quadruplex DNA [9] = test: Binding affinity to c-myc promoter G-quadruplex/i-motif in human SiHa cells assessed as reduction in c-myc expression incubated for 24 hrs by Western blot analysis; type: cell-based
Procedure, shortened: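 SiHa cells treated 24 h at 0, 0.625, 1.25 and 2.5 μM, then lysed in buffer with 1 mM PMSF. Protein measured by BCA, equal loads run on 8% gel and blotted to PVDF. Probed with anti-c-MYC and anti-β-actin (loading control), HRP anti-rabbit secondary, chemiluminescence read-out.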

SiHa [10] = test: Induction of cell cycle arrest in human SiHa cells assessed as accumulation of cells at S phase at 0.60 uM after 24 hrs by propidium iodide staining based flow cytometry (reference value: 17.74%); type: functional; details: dose 0.6 µM
SiHa [11] = test: Induction of apoptosis in human SiHa cells assessed as late apoptotic cells at 0.6 uM after 24 hrs by annexin V/FITC-propidium iodide staining-based flow cytometric method ( Rvb = 0.4%); type: functional
SiHa [12] = test: Induction of apoptosis in human SiHa cells assessed as necrotic cells at 1.2 uM after 24 hrs by annexin V/FITC-propidium iodide staining-based flow cytometric method ( Rvb = 0.1%); type: functional
SiHa [13] = test: Induction of apoptosis in human SiHa cells assessed as necrotic cells at 2.4 uM after 24 hrs by annexin V/FITC-propidium iodide staining-based flow cytometric method ( Rvb = 0.1%); type: functional
SiHa [14] = test: Induction of apoptosis in human SiHa cells assessed as decrease in caspase-9 level incubated for 24 hrs by Western blot analysis; type: functional, cell-based; details: dose microM 0.6-2.4, time 24.0 hrs
SiHa [15] = test: Induction of apoptosis in human SiHa cells assessed as increase in cleaved caspase-9 level incubated for 24 hrs by Western blot analysis; type: functional, cell-based; details: dose microM 0.6-2.4, time 24.0 hrs
SiHa [16] = test: Antitumor activity against human SiHa cells xenografted in BALB/c nude mouse assessed as reduction in tumor volume at 15 mg/kg, ip administered once per 2 days for 18 days (reference value: 750 mm3); type: functional; details: time 18 day
Procedure, shortened: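 SiHa tumor fragments from donor xenografts (grown to about 1,000 mm³) implanted in the underarm of female BALB/c nude mice; six per group. Dosed ip once every two days for 18 days, saline as negative control, cisplatin 0.2 mg/kg as positive control. Tumor volume = length × width²/2. Tumors weighed at sacrifice.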

[17] = Toxicity in BALB/c nude mouse xenografted with human SiHa cells assessed as effect on heart weight at 15 mg/kg, ip administered once per 2 days for 18 days; type: organism-based; details: in vivo, 432 h, time 18 day
Procedure, shortened: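 SiHa tumour fragments passaged from donor mice implanted in the underarm of female BALB/c nude mice (six per group). Compound given at 15 mg/kg ip once every two days for 18 days, with saline and cisplatin 0.2 mg/kg control groups. Body weight recorded every two days; at day 18 mice were sacrificed and organs weighed.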

ΔTm [1]: 11 °C
Kd (dsDNA): 18.5 µM
Kd (Quadruplex DNA [2]): 0.81 µM
Activity [3]: Dose-dependent effect
IC50 (U2OS): 0.31 µM
Drug uptake [5]: Active
Structure (SMILES): Cc1ccc2nc3ccc(C)cc3c(NCCCNCCNCCCNc3c4cc(C)ccc4nc4ccc(C)cc34)c2c1
IC50 (SiHa [4]): 1.22 µM
Activity (SiHa [6]): inactive
Activity (Quadruplex DNA [7]): 40.1%
Activity (SiHa [8]): inactive
Activity (Quadruplex DNA [9]): Dose-dependent effect
Activity (SiHa [10]): 13.58%
Activity (SiHa [11]): 3.8%
Activity (SiHa [12]): 4.6%
Activity (SiHa [13]): 5.5%
Activity (SiHa [14]): Dose-dependent effect
Activity (SiHa [15]): Dose-dependent effect
Activity (SiHa [16]): 450 mm3
Activity [17]: Non-Toxic
